Results as given in ChEMBL document CHEMBL1140930 (J Med Chem, 2009).

Key:
K562 = assay: Antiproliferative activity against human K562 cells after 48 hrs; format: functional, cell-based; details: K562, 48 h
Summary of the method: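 K562 cells (RPMI 1640, 10% FBS, 37 °C, 5% CO2) plated at 2 × 10⁵ cells/mL. Compounds dissolved in DMSO/methanol 1:1, vehicle 0.5%. Cells counted in a Neubauer chamber after 48 h and expressed as % of untreated control. Triplicate wells, three experiments. IC50 from nonlinear regression.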

Tubulin = Tubulin (Sus scrofa, UniProt P02554+P02550); assay: Inhibition of pig brain tubulin polymerization after 30 mins by turbidimetric assay
Summary of the method: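 Microtubule protein from porcine brain (80–90% tubulin, 10–20% MAPs), purified by two disassembly/reassembly cycles. Assay buffer: 20 mM PIPES pH 6.8, 80 mM NaCl, 0.5 mM MgCl2, 1 mM EGTA, 1 mM DTT. Protein at 1.2 mg/mL with 0.6 mM GTP final, 1% DMSO final, 37 °C.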

[1] = Antiproliferative activity against human KB/HeLa cells by XTT assay; format: functional, cell-based
Summary of the method: (§1)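 XTT metabolic read-out. Cells seeded at 1 × 10³–8 × 10⁴ cells/well for logarithmic growth and exposed to graded concentrations for 48 h. At least two replicates. IC50 from nonlinear regression of dose-response curves. LT12/MDR: rat LT12 with ectopic human MDR-1. L1210/VCR: MDR-1 expressing, MRP-1 negative.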

SK-OV-3 = assay: Antiproliferative activity against human SKOV3 cells by XTT assay; format: functional, cell-based
Summary of the method: (§2)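 XTT metabolic-activity read-out of proliferation. Cells were seeded at 1 × 10³-8 × 10⁴ cells/well for logarithmic growth and exposed to a range of compound concentrations for 48 h. IC50 came from nonlinear regression of dose-response curves, with at least two replicates. The P388/Adr subline was doxorubicin-selected with elevated MDR-1.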

SF-268 = assay: Antiproliferative activity against human SF268 cells by XTT assay; format: functional, cell-based; summary of the method: as §1
NCI-H460 = assay: Antiproliferative activity against human NCI-H460 cells by XTT assay; format: functional, cell-based; summary of the method: as §1
RKO [2] = assay: Antiproliferative activity against human RKO cells by XTT assay; format: functional, cell-based
Summary of the method: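 RKO colon cells with ecdysone-inducible p27Kip1. Day 1: plated with or without 3 µM ponasterone A for 24 h, giving G1 arrest when induced (2 × 10⁴ cells/well induced; 6 × 10³ not induced). Day 2: compound added (DMSO control) for 48 h at 37 °C, then standard XTT. At least duplicate. IC50 by nonlinear regression.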

RKO [3] = assay: Antiproliferative activity against human RKO cells containing ecdysone-inducible expression vector of p27kipl by XTT assay; format: functional, cell-based
Summary of the method: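 RKO cells carried an ecdysone-inducible p27Kip1 vector and were tested with and without induction. On day 1 they were plated with or without 3 µM ponasterone A, which gives G1 arrest, at 2 × 10⁴ cells/well induced or 6 × 10³ not induced, then held 24 h at 37 °C. Compound was then added for 48 h at 37 °C, followed by a standard XTT assay. IC50 came from nonlinear regression, n ≥ 2.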

[4] = Antiproliferative activity against rat LT12 cells after 48 hrs by XTT assay; format: functional, cell-based; details: LT12, 48 h; summary of the method: as §2
[5] = Antiproliferative activity against rat LT12 cells ectopic expression of human MDR1 after 48 hrs by XTT assay; format: functional, cell-based; details: LT12, 48 h; summary of the method: as §1
L1210 = assay: Antiproliferative activity against vincristine-resistance MRP1 negative mouse L1210 cells expressing human MDR1 after 48 hrs by XTT assay; format: functional, cell-based; details: L1210, 48 h; summary of the method: as §1
P388 [6] = assay: Antiproliferative activity against mouse P388 cells after 48 hrs by XTT assay; format: functional, cell-based; details: P388, 48 h; summary of the method: as §2
P388 [7] = assay: Antiproliferative activity against doxorubicin-resistant mouse P388 cells expressing MDR1 protein after 48 hrs by XTT assay; format: functional, cell-based; details: P388, 48 h; summary of the method: as §2
[8] = Cell cycle arrest in human KB/HeLa cells assessed as G2/M phase accumulation after 24 hrs by FACS analysis; format: functional, cell-based
Summary of the method: (§3)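 Subconfluent KB/HeLa cells exposed to a range of compound concentrations for 24 h at 37 °C, then detached and fixed in 70% ethanol. DNA stained with propidium iodide after RNase digestion and measured by flow cytometry. Cell-cycle phase fractions taken from cell cycle analysis software. At least two replicates.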

[9] = Cell cycle arrest in human KB/HeLa cells assessed as S phase accumulation at 1 nM after 24 hrs by FACS analysis; format: functional, cell-based; summary of the method: as §3
[10] = Cell cycle arrest in human KB/HeLa cells assessed as G2/M phase accumulation at 1 nM after 24 hrs by FACS analysis; format: functional, cell-based; summary of the method: as §3
[11] = Cell cycle arrest in human KB/HeLa cells assessed as G1 phase accumulation at 1 nM after 24 hrs by FACS analysis; format: functional, cell-based; summary of the method: as §3
[12] = Cell cycle arrest in human KB/HeLa cells assessed as S phase accumulation at 3.16 nM after 24 hrs by FACS analysis; format: functional, cell-based; summary of the method: as §3
[13] = Cell cycle arrest in human KB/HeLa cells assessed as G2/M phase accumulation at 3.16 nM after 24 hrs by FACS analysis; format: functional, cell-based; summary of the method: as §3
[14] = Cell cycle arrest in human KB/HeLa cells assessed as G1 phase accumulation at 3.16 nM after 24 hrs by FACS analysis; format: functional, cell-based; summary of the method: as §3
[15] = Cell cycle arrest in human KB/HeLa cells assessed as S phase accumulation at 10 nM after 24 hrs by FACS analysis; format: functional, cell-based; summary of the method: as §3
[16] = Cell cycle arrest in human KB/HeLa cells assessed as G2/M phase accumulation at 10 nM after 24 hrs by FACS analysis; format: functional, cell-based; summary of the method: as §3
[17] = Cell cycle arrest in human KB/HeLa cells assessed as G1 phase accumulation at 10 nM after 24 hrs by FACS analysis; format: functional, cell-based; summary of the method: as §3
[18] = Cell cycle arrest in human KB/HeLa cells assessed as S phase accumulation at 31.6 nM after 24 hrs by FACS analysis; format: functional, cell-based; summary of the method: as §3
[19] = Cell cycle arrest in human KB/HeLa cells assessed as G2/M phase accumulation at 31.6 nM after 24 hrs by FACS analysis; format: functional, cell-based; summary of the method: as §3
[20] = Cell cycle arrest in human KB/HeLa cells assessed as G1 phase accumulation at 31.6 nM after 24 hrs by FACS analysis; format: functional, cell-based; summary of the method: as §3
[21] = Cell cycle arrest in human KB/HeLa cells assessed as S phase accumulation at 100 nM after 24 hrs by FACS analysis; format: functional, cell-based; summary of the method: as §3
[22] = Cell cycle arrest in human KB/HeLa cells assessed as G2/M phase accumulation at 100 nM after 24 hrs by FACS analysis; format: functional, cell-based; summary of the method: as §3
[23] = Cell cycle arrest in human KB/HeLa cells assessed as G1 phase accumulation at 100 nM after 24 hrs by FACS analysis; format: functional, cell-based; summary of the method: as §3
[24] = Cell cycle arrest in human KB/HeLa cells assessed as S phase accumulation at 316 nM after 24 hrs by FACS analysis; format: functional, cell-based; summary of the method: as §3
[25] = Cell cycle arrest in human KB/HeLa cells assessed as G2/M phase accumulation at 316 nM after 24 hrs by FACS analysis; format: functional, cell-based; summary of the method: as §3
[26] = Cell cycle arrest in human KB/HeLa cells assessed as G1 phase accumulation at 316 nM after 24 hrs by FACS analysis; format: functional, cell-based; summary of the method: as §3

## O=C1c2ccccc2C(C(O)C(=O)c2ccccc2)c2ccccc21 (stereo not given)
K562
  IC50: 27000 nM
Tubulin
  IC50: > 10000 nM

## COc1ccc(C(=O)C=C2c3ccccc3C(=O)c3ccccc32)c(OC)c1
Tubulin
  IC50: 900 nM

## COc1ccc(C(=O)C=C2c3ccccc3C(=O)c3ccccc32)c(OC)c1OC
K562
  IC50: 11000 nM
Tubulin
  IC50: > 10000 nM

## COc1cc(C(=O)C=C2c3ccccc3C(=O)c3ccccc32)cc(OC)c1OC
K562
  IC50: 700 nM
Tubulin
  IC50: 3700 nM

## COc1ccc(C(=O)C=C2c3ccccc3C(=O)c3ccccc32)c(O)c1OC
K562
  IC50: > 30000 nM
Tubulin
  IC50: > 10000 nM

## COc1ccccc1OC(=O)C=C1c2ccccc2C(=O)c2ccccc21
K562
  IC50: 1900 nM
Tubulin
  IC50: 10000 nM

## O=C(C=C1c2ccccc2C(=O)c2ccccc21)c1cccs1
K562
  IC50: 5210 nM
Tubulin
  IC50: 10000 nM

## O=C(C=C1c2ccccc2C(=O)c2ccccc21)c1ccc(O)cc1
K562
  IC50: 3430 nM
Tubulin
  IC50: 900 nM

## COc1csc(C(=O)C=C2c3ccccc3C(=O)c3ccccc32)c1
K562
  IC50: 690 nM
Tubulin
  IC50: 2300 nM

## COc1cccc(C(=O)C=C2c3ccccc3C(=O)c3ccccc32)c1
K562
  IC50: 2600 nM
Tubulin
  IC50: 3300 nM

## COc1ccc(C(=O)COc2c3ccccc3cc3ccccc23)cc1
K562
  IC50: 10000 nM

## COc1ccc(C(=O)C(O)C2c3ccccc3C(=O)c3ccccc32)cc1 (stereo not given)
K562
  IC50: 18000 nM
Tubulin
  IC50: > 10000 nM

## COC(=O)C=C1c2ccccc2C(=O)c2ccccc21
K562
  IC50: 6000 nM

## Cc1ccc(C(=O)C=C2c3ccccc3C(=O)c3ccccc32)cc1
K562
  IC50: 640 nM
Tubulin
  IC50: 1100 nM

## COc1cccc(OC)c1OC(=O)C=C1c2ccccc2C(=O)c2ccccc21
K562
  IC50: 1640 nM
Tubulin
  IC50: 10000 nM

## O=C(C=C1c2ccccc2C(=O)c2ccccc21)c1ccc(O)c(O)c1
[1]
  IC50: 270 nM
SK-OV-3
  IC50: 160 nM
SF-268
  IC50: 220 nM
NCI-H460
  IC50: 430 nM
RKO [2]
  IC50: 240 nM
RKO [3]
  IC50: > 9000 nM
K562
  IC50: 160 nM
Tubulin
  IC50: 2600 nM

## COc1ccc(C(=O)C=C2c3ccccc3C(O)c3ccccc32)cc1 (stereo not given)
K562
  IC50: 210 nM
Tubulin
  IC50: 1200 nM

## COc1cc(C(=O)C(O)C2c3ccccc3C(=O)c3ccccc32)cc(OC)c1OC (stereo not given)
K562
  IC50: 21000 nM
Tubulin
  IC50: > 10000 nM

## O=C(C=C1c2ccccc2C(=O)c2ccccc21)c1ccccc1
K562
  IC50: 3600 nM
Tubulin
  IC50: 5000 nM

## COC(=O)Nc1nc2cc(C(=O)c3cccs3)ccc2[nH]1 [NOCODAZOLE]
[1]
  IC50: 140 nM
RKO [3]
  IC50: > 10000 nM
[4]
  IC50: 6 nM
[5]
  IC50: 400 nM
L1210
  IC50: > 5000 nM
P388 [6]
  IC50: 40 nM
P388 [7]
  IC50: > 5000 nM
[8]
  EC50: 91 nM
[9]
  Activity: 23.6%
[10]
  Activity: 11.1%
[11]
  Activity: 65.2%
[12]
  Activity: 24.8%
[13]
  Activity: 10.6%
[14]
  Activity: 64.6%
[15]
  Activity: 25.7%
[16]
  Activity: 10%
[17]
  Activity: 64.2%
[18]
  Activity: 25.7%
[19]
  Activity: 9.9%
[20]
  Activity: 64.4%
[21]
  Activity: 26.1%
[22]
  Activity: 51.4%
[23]
  Activity: 22.3%
[24]
  Activity: 6%
[25]
  Activity: 93.2%
[26]
  Activity: 0.9%

## CC(=O)O[C@H]1C(=O)[C@@]2(C)[C@H]([C@H](OC(=O)c3ccccc3)[C@]3(O)C[C@H](OC(=O)[C@H](O)[C@@H](NC(=O)c4ccccc4)c4ccccc4)C(C)=C1C3(C)C)[C@]1(OC(C)=O)CO[C@@H]1C[C@@H]2O [PACLITAXEL]
[1]
  IC50: 30 nM
SK-OV-3
  IC50: 50 nM
SF-268
  IC50: 50 nM
NCI-H460
  IC50: 70 nM
RKO [2]
  IC50: 20 nM
RKO [3]
  IC50: > 10000 nM
[4]
  IC50: 300 nM
[5]
  IC50: 50 nM
L1210
  IC50: 70 nM
P388 [6]
  IC50: 70 nM
P388 [7]
  IC50: 50 nM
[8]
  EC50: 49 nM
[9]
  Activity: 26.7%
[10]
  Activity: 10.1%
[11]
  Activity: 63.2%
[12]
  Activity: 27%
[13]
  Activity: 9.4%
[14]
  Activity: 63.6%
[15]
  Activity: 26.6%
[16]
  Activity: 8.5%
[17]
  Activity: 64.8%
[18]
  Activity: 49.9%
[19]
  Activity: 19%
[20]
  Activity: 31.1%
[21]
  Activity: 11%
[22]
  Activity: 87.9%
[23]
  Activity: 1.2%
[24]
  Activity: 8.9%
[25]
  Activity: 90.8%
[26]
  Activity: 0.3%

## CC[C@]1(O)C[C@@H]2CN(CCc3c([nH]c4ccccc34)[C@@](C(=O)OC)(c3cc4c(cc3OC)N(C)[C@H]3[C@@](O)(C(N)=O)[C@H](O)[C@]5(CC)C=CCN6CC[C@]43[C@@H]65)C2)C1 [VINDESINE]
[4]
  IC50: 200 nM
[5]
  IC50: 260 nM
L1210
  IC50: > 5000 nM
